Like-named read-outs stand apart in the source and are kept apart here.
How the values were obtained:
ABCG2 = biological target: T1, ABCG2 (Homo sapiens, UniProt Q9UNQ0); assay type: cell-based; settings: for class: ranked by apparent affinity and maximal extent of inhibition; for ABCG2 inhibition (in words): at 2 and 10 µM
T1 sequence (Q9UNQ0 1-655): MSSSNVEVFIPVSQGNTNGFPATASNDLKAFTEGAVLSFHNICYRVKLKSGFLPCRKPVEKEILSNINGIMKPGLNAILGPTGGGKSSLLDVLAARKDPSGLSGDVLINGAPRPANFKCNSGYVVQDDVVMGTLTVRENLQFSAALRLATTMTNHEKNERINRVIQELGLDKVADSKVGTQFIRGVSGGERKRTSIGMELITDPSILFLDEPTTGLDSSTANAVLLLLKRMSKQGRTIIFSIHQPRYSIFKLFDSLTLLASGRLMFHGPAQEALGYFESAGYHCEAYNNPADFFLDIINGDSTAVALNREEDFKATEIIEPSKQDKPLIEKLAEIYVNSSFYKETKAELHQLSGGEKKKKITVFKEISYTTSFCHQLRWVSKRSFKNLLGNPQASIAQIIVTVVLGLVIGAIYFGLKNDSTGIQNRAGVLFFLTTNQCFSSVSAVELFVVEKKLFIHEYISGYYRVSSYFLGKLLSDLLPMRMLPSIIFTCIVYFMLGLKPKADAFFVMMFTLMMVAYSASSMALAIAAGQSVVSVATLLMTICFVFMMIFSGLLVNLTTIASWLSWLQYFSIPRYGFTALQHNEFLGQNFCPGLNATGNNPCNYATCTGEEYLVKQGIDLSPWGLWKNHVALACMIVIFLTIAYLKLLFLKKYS

[1] = test system: HEK293-ABCG2 and HEK293-pcDNA3.1 cells; assay: Cytotoxicity, MTT colorimetric assay, 72 h; assay type: cell-based, human; settings: for IG50 (cytotoxicity, µM): concentration producing 50% inhibition of cell growth, MTT, 72 h
Procedure, shortened: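 HEK293-ABCG2 and empty-vector HEK293-pcDNA3.1 cells (DMEM high glucose, 10% FBS, 0.75 mg/mL G418) seeded at 1 × 10^4 cells/well, attached 24 h at 37 °C, 5% CO2. Exposed 72 h to various concentrations of test compound (DMSO stock diluted in medium). MTT (5 mg/mL solution) added for 4 h, formazan dissolved in DMSO, A570 read. Triplicates; viability relative to 0.1% DMSO control (100%).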

| Structure (SMILES) | class (ABCG2; Table 1) | further results |
| --- | --- | --- |
| COc1cccc(OC)c1C(=O)/C=C/c1ccccc1 [Compound 1] | 3 |  |
| COc1ccccc1/C=C/C(=O)c1c(OC)cccc1OC [Compound 2] | 3 |  |
| COc1cccc(/C=C/C(=O)c2c(OC)cccc2OC)c1 [Compound 3] | 3 |  |
| COc1cccc(OC)c1/C=C/C(=O)c1c(OC)cccc1OC [Compound 4] | 3 |  |
| COc1cc(OC)c(/C=C/C(=O)c2c(OC)cccc2OC)c(OC)c1 [Compound 5] | 3 |  |
| COc1ccc(/C=C/C(=O)c2c(OC)cccc2OC)c(OC)c1OC [Compound 6] | 3 | ABCG2 inhibition (in words) (ABCG2): no inhibition at all |
| COc1cc(OC)c(OC)cc1/C=C/C(=O)c1c(OC)cccc1OC [Compound 7] | 3 |  |
| COc1cc(/C=C/C(=O)c2c(OC)cccc2OC)cc(OC)c1OC [Compound 8] | 3 | ABCG2 inhibition (in words) (ABCG2): low inhibition |
| CCOc1cccc(OCC)c1C(=O)/C=C/c1c(OC)cc(OC)cc1OC [Compound 9] | 3 |  |
| CCOc1cccc(OCC)c1C(=O)/C=C/c1c(OC)cccc1OC [Compound 10] | 3 | ABCG2 inhibition (in words) (ABCG2): especially low, if any, inhibition |
| CCOc1cccc(OCC)c1C(=O)/C=C/c1ccc(OC)cc1OC [Compound 11] | 3 |  |
| COc1ccc(/C=C/C(=O)c2ccc(OC)cc2OC)c(OC)c1 [Compound 12] | 2 (Class 2 comprised high-affinity inhibitors producing an incomplete maximal inhibition (limited to 50–75%)) |  |
| COc1cc(OC)c(/C=C/C(=O)c2c(OC)cc(OC)cc2OC)c(OC)c1 [Compound 13] | 3 |  |
| COc1ccc(/C=C/C(=O)c2c(OC)cc(OC)cc2OC)c(OC)c1 [Compound 14] | 3 |  |
| COc1cc(OC)c(C(=O)/C=C/c2c(OC)cccc2OC)c(OC)c1 [Compound 15] | 3 | ABCG2 inhibition (in words) (ABCG2): especially low, if any, inhibition |
| CCOc1cc(OCC)c(/C=C/C(=O)c2c(OCC)cc(OCC)cc2OCC)c(OCC)c1 [Compound 16] | 2 (Class 2 comprised high-affinity inhibitors producing an incomplete maximal inhibition (limited to 50–75%)) |  |
| COc1cccc(OC)c1/C=C/C(=O)c1ccccc1 [Compound 17] | 3 | ABCG2 inhibition (in words) (ABCG2): especially low, if any, inhibition |
| COc1cc(/C=C/C(=O)c2ccc(OC)cc2O)cc(OC)c1 [Compound 18] | 2 (Class 2 comprised high-affinity inhibitors producing an incomplete maximal inhibition (limited to 50–75%)) |  |
| COc1ccc(C(=O)/C=C/c2ccc(OC)c(OC)c2)c(O)c1 [Compound 20] | 2 (Class 2 comprised high-affinity inhibitors producing an incomplete maximal inhibition (limited to 50–75%)) |  |
| COc1ccc(C(=O)/C=C/c2cc(OC)ccc2OC)c(O)c1 [Compound 23] | 2 (Class 2 comprised high-affinity inhibitors producing an incomplete maximal inhibition (limited to 50–75%)) |  |

| Structure (SMILES) | class (ABCG2; Table 1) | further results |
| --- | --- | --- |
| COc1ccc(C(=O)/C=C/c2c(OC)cccc2OC)c(O)c1 [Compound 25] | 2 (Class 2 comprised high-affinity inhibitors producing an incomplete maximal inhibition (limited to 50–75%)) |  |
| COc1ccc(C(=O)/C=C/c2ccc(OC)cc2OC)c(O)c1 [Compound 26] | 2 (Class 2 comprised high-affinity inhibitors producing an incomplete maximal inhibition (limited to 50–75%)) |  |
| COc1cc(O)c(C(=O)/C=C/c2c(OC)cccc2OC)c(OC)c1 [Compound 27] | 1 (Class 1 included high-affinity inhibitors (IC50 < 1 µM) producing a complete inhibition at both 2 and 10 µM) |  |
| COc1cc(/C=C/C(=O)c2c(O)cc(OC)cc2OC)cc(OC)c1 [Compound 28] | 1 (Class 1 included high-affinity inhibitors (IC50 < 1 µM) producing a complete inhibition at both 2 and 10 µM) | IG50 (cytotoxicity, µM) [1]: 6.0 ± 0.4 µM |
| COc1cc(O)c(C(=O)/C=C/c2ccccc2)c(OC)c1 [Compound 29] | 2 (Class 2 comprised high-affinity inhibitors producing an incomplete maximal inhibition (limited to 50–75%)) |  |
| COc1cc(O)c(C(=O)/C=C/c2ccccc2OC)c(OC)c1 [Compound 30] | 3 |  |
| COc1cccc(/C=C/C(=O)c2c(O)cc(OC)cc2OC)c1 [Compound 31] | 1 (Class 1 included high-affinity inhibitors (IC50 < 1 µM) producing a complete inhibition at both 2 and 10 µM) | IG50 (cytotoxicity, µM) [1]: 10.0 ± 2.1 µM |
| COc1cc(OC)c(/C=C/C(=O)c2c(O)cc(OC)cc2OC)c(OC)c1 [Compound 32] | 3 |  |
| COc1cc(O)c(C(=O)/C=C/c2cc(OC)c(OC)c(OC)c2)c(OC)c1 [Compound 33] | 2 (Class 2 comprised high-affinity inhibitors producing an incomplete maximal inhibition (limited to 50–75%)) |  |
| COc1cc(O)c(C(=O)/C=C/c2ccc(OC)c(OC)c2OC)c(OC)c1 [Compound 34] | 3 |  |
| COc1ccc(/C=C/C(=O)c2cn(C)c3ccccc23)c(OC)c1 [Compound 35] |  | class (ABCG2; Table 2): 3 |
| COc1cc(/C=C/C(=O)c2cn(C)c3ccccc23)cc(OC)c1OC [Compound 36] |  | class (ABCG2; Table 2): 3 |
| COc1cc(OC)c(/C=C/C(=O)c2cn(C)c3ccccc23)c(OC)c1 [Compound 37] |  | class (ABCG2; Table 2): 1 (Class 1 included high-affinity inhibitors (IC50 < 1 µM) producing a complete inhibition at both 2 and 10 µM); IG50 (cytotoxicity, µM) [1]: 4.0 ± 0.2 µM |
| COc1cccc(OC)c1/C=C/C(=O)c1cn(C)c2ccccc12 [Compound 38] |  | class (ABCG2; Table 2): 1 (Class 1 included high-affinity inhibitors (IC50 < 1 µM) producing a complete inhibition at both 2 and 10 µM) |
| COc1cc(OC)c(/C=C/C(=O)c2cn(C)c3ccc(OC)cc23)c(OC)c1 [Compound 39] |  | class (ABCG2; Table 2): 1 (Class 1 included high-affinity inhibitors (IC50 < 1 µM) producing a complete inhibition at both 2 and 10 µM); fold lower IG50 than compounds 27 and 38 [1]: 50 fold; IG50 (cytotoxicity, µM) [1]: 1.0 ± 0.1 µM |
| COc1ccc(C(=O)/C=C/c2cn(C)c3ccccc23)c(OC)c1 [Compound 40] |  | class (ABCG2; Table 2): 3 |
| COc1cc(OC)c(C(=O)/C=C/c2cn(C)c3ccccc23)c(OC)c1 [Compound 42] |  | class (ABCG2; Table 2): 3; ABCG2 inhibition (in words) (ABCG2): especially low, if any, inhibition |
| COc1cccc(OC)c1C(=O)/C=C/c1cn(C)c2ccccc12 [Compound 43] |  | class (ABCG2; Table 2): 3; ABCG2 inhibition (in words) (ABCG2): especially low, if any, inhibition |
| Cn1cc(/C=C/C(=O)c2cn(C)c3ccccc23)c2ccccc21 [Compound 44, 1,3-diindolylpropenone] |  | class (ABCG2; Table 2): 3 |
